Measured values: ChEMBL document CHEMBL1151684, “Synthesis and antitumoral activity of novel 3-(2-substituted-1,3,4-oxadiazol-5-yl) and 3-(5-substituted-1,2,4-triazol-3-yl) beta-carboline derivatives” (2008)

Tests used:
Type in all cases: functional
K562 = test: Growth inhibition of human K-562 cells after 48 hrs by sulforhodamine B assay; conditions: K562, 48 h
Outline: (§1)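 Sulforhodamine B colorimetric assay following the NCI standard protocol, with doxorubicin as positive control. Each compound was tested at four concentrations in 10-fold dilutions (0.25 to 250). GI50, the concentration giving 50% growth reduction versus untreated control cells, was derived from dose–response curves.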

[1] = Growth inhibition of human PCO3 cells after 48 hrs by sulforhodamine B assay; conditions: PCO3, 48 h; outline: as §1
[2] = Growth inhibition of human NCI-460 cells after 48 hrs by sulforhodamine B assay; conditions: NCI-460, 48 h; outline: as §1
OVCAR = test: Growth inhibition of human OVCAR cells after 48 hrs by sulforhodamine B assay; outline: as §1
UACC-62 = test: Growth inhibition of human UACC-62 cells after 48 hrs by sulforhodamine B assay; conditions: UACC-62, 48 h; outline: as §1
HT-29 = test: Growth inhibition of human HT-29 cells after 48 hrs by sulforhodamine B assay; conditions: HT-29, 48 h; outline: as §1
786-0 = test: Growth inhibition of human 786-0 cells after 48 hrs by sulforhodamine B assay; conditions: 786-0, 48 h; for CC50: read-out: LC50 (the source's name); outline: as §1
MCF7 = test: Growth inhibition of human MCF7 cells after 48 hrs by sulforhodamine B assay; conditions: MCF7, 48 h; outline: as §1

SMILES	GI50 (K562)	TGI (K562)	GI50 [1]	LC50 (concentration killing 50% of cells) [1]	TGI [1]	GI50 [2]	LC50 (concentration for 50% net cell kill) [2]	TGI [2]	GI50 (OVCAR)	LC50 (concentration killing 50% of the cells, NCI protocol) (OVCAR)	TGI (OVCAR)	GI50 (UACC-62)	TGI (UACC-62)	GI50 (HT-29)	TGI (HT-29)	GI50 (786-0)	TGI (786-0)	CC50 (786-0)	GI50 (MCF7)	TGI (MCF7)	further results
CSc1nnc(-c2cc3c([nH]c4ccccc43)c(-c3ccc(O)cc3)n2)o1	10.8 µM	28.8 µM	10.5 µM	59.2 µM	24.8 µM	17.8 µM	> 100 µM	73.4 µM	13.5 µM	100 µM	35 µM	19.1 µM	> 100 µM	12.8 µM	35 µM	11.8 µM	24.8 µM	51.9 µM	7.42 µM	23.4 µM	LC50 (concentration killing 50% of the cells present at the start) (HT-29): > 100 µM; LC50 (concentration killing 50% of cells) (MCF7): 80.3 µM
S=c1[nH]nc(-c2cc3c([nH]c4ccccc43)c(-c3ccccc3)n2)[nH]1	3.2 µM	–	4.11 µM	–	–	6.36 µM	–	–	64.9 µM	–	–	6.36 µM	–	35.5 µM	–	7.56 µM	–	–	> 100 µM	–	–
O=[N+]([O-])c1ccc(-c2nc(-c3n[nH]c(=S)o3)cc3c2[nH]c2ccccc23)cc1	46.7 µM	> 100 µM	26 µM	> 100 µM	99.2 µM	> 100 µM	–	> 100 µM	> 100 µM	–	> 100 µM	38 µM	> 100 µM	31.3 µM	> 100 µM	73.1 µM	> 100 µM	–	27.6 µM	> 100 µM	–
CN(C)c1ccc(-c2nc(-c3n[nH]c(=S)o3)cc3c2[nH]c2ccccc23)cc1	9.55 µM	–	14.7 µM	–	–	19.1 µM	–	–	14.7 µM	–	–	23.8 µM	–	40.5 µM	–	14.7 µM	–	–	18.8 µM	–	–
CSc1nnc(-c2cc3c([nH]c4ccccc43)c(-c3ccc([N+](=O)[O-])cc3)n2)o1	> 100 µM	–	> 100 µM	–	–	> 100 µM	–	–	> 100 µM	–	–	> 100 µM	–	> 100 µM	–	> 100 µM	–	–	> 100 µM	–	–
CSc1nnc(-c2cc3c([nH]c4ccccc43)c(-c3ccccc3Cl)n2)n1N	1.92 µM	> 100 µM	22.2 µM	–	> 100 µM	13.9 µM	> 100 µM	41.8 µM	11.2 µM	> 100 µM	38.4 µM	18.6 µM	59 µM	20.4 µM	> 100 µM	16.8 µM	93.5 µM	> 100 µM	20.1 µM	> 100 µM	LC50 (concentration killing 50% of cells, NCI protocol) (UACC-62): > 100 µM
O=[N+]([O-])c1cccc(-c2nc(-c3n[nH]c(=S)o3)cc3c2[nH]c2ccccc23)c1	11 µM	86.7 µM	12.2 µM	> 100 µM	35.7 µM	73.4 µM	–	> 100 µM	22.3 µM	–	> 100 µM	24.1 µM	> 100 µM	27.9 µM	> 100 µM	32.4 µM	> 100 µM	–	27.9 µM	> 100 µM	LC50 (concentration causing 50% net cell kill) (K562): > 100 µM
Nn1c(-c2cc3c([nH]c4ccccc43)c(-c3ccccc3Cl)n2)n[nH]c1=S	62.4 µM	> 100 µM	24.7 µM	–	> 100 µM	15.4 µM	> 100 µM	38 µM	6.8 µM	> 100 µM	49.9 µM	20.2 µM	86.1 µM	33 µM	> 100 µM	39.5 µM	–	> 100 µM	70.1 µM	> 100 µM	LC50 (concentration killing 50% of cells, NCI protocol) (UACC-62): > 100 µM
COc1cc(-c2nc(-c3n[nH]c(=S)o3)cc3c2[nH]c2ccccc23)ccc1O	31.7 µM	> 100 µM	25.9 µM	> 100 µM	97.3 µM	89.3 µM	–	> 100 µM	5.87 µM	–	> 100 µM	17.3 µM	47.9 µM	17.3 µM	> 100 µM	22.4 µM	> 100 µM	–	32.2 µM	> 100 µM	LC50 (concentration killing 50% of cells, NCI protocol) (UACC-62): > 100 µM
